Columns and labels:
Human alphaherpesvirus 1 [1] = test: Antiviral activity against acyclovir-resistant TK-defecient Herpes simplex virus 1 KOS infected in human HEL cells assessed as inhibition of virus-induced cytopathic effect after 3 days by microscopic method; format: functional, organism-based; settings: Human alphaherpesvirus 1, KOS, 72 h
[2] = Selectivity index, ratio of MCC for HEL cells to EC50 for Herpes simplex virus 2 strain G infected in HEL cells; format: toxicity, cell-based; settings: human, read-out: Selectivity Index
How it was run: (§1)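 SI is MCC divided by EC50. […] MCC was measured in parallel on HEL cells seeded at 5 x 10^3 cells/well, as the lowest concentration causing microscopically visible alteration of cell morphology. The top concentration tested was 100 µM.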

[3] = Selectivity index, ratio of MCC for HEL cells to EC50 for Human coronavirus 229E infected in HEL cells; format: toxicity, cell-based; settings: read-out: Selectivity Index; how it was run: as §1
Vaccinia virus = test: Antiviral activity against Vaccinia virus infected in human HEL cells assessed as inhibition of virus-induced cytopathic effect after 3 days by microscopic method; format: functional, organism-based; settings: Orthopoxvirus vaccinia, 72 h
Human alphaherpesvirus 2 = test: Antiviral activity against Human herpesvirus 2 strain G infected in human HEL cells assessed as inhibition of virus-induced cytopathic effect after 3 days by microscopic method; format: functional, organism-based; settings: Human alphaherpesvirus 2, strain G, 72 h
Human alphaherpesvirus 1 [4] = test: Antiviral activity against Herpes simplex virus 1 KOS infected in human HEL cells assessed as inhibition of virus-induced cytopathic effect after 3 days by microscopic method; format: functional, organism-based; settings: Human alphaherpesvirus 1, KOS, 72 h
[5] = Selectivity index, ratio of MCC for HEL cells to EC50 for acyclovir-resistant TK-defecient Herpes simplex virus 1 KOS infected in HEL cells; format: toxicity, cell-based; settings: human, read-out: Selectivity Index; how it was run: as §1
Human coronavirus 229E = test: Antiviral activity against Human coronavirus 229E infected in HEL cells assessed as reduction in virus-induced pathogenicity after 3 days by microscopic method; format: functional, organism-based; settings: 72 h
[6] = Selectivity index, ratio of MCC for HEL cells to EC50 for Herpes simplex virus 1 KOS infected in HEL cells; format: toxicity, cell-based; settings: human, read-out: Selectivity Index; how it was run: as §1
[7] = Cytotoxicity against HEL cells assessed as alteration in cell morphology after 3 days by microscopic method; format: cell-based; settings: human
How it was run: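 HEL cells were seeded at 5 x 10^3 cells/well and exposed to graded compound concentrations, up to 100 μM, in parallel with the antiviral assay. Cell morphology was examined by light microscopy. MCC is the minimum concentration causing a microscopically detectable alteration of normal cell morphology.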

[8] = Selectivity index, ratio of MCC for HEL cells to EC50 for Vaccinia virus infected in HEL cells; format: toxicity, cell-based; settings: human, read-out: Selectivity Index; how it was run: as §1
[9] = Selectivity index, ratio of MCC for HEL cells to EC50 for Human adenovirus 2 infected in HEL cells; format: toxicity, cell-based; settings: read-out: Selectivity Index; how it was run: as §1
Human adenovirus 2 = test: Antiviral activity against Human adenovirus 2 infected in human HEL cells assessed as inhibition of virus-induced cytopathic effect after 3 days by microscopic method; format: functional, organism-based; settings: Human mastadenovirus C, 72 h
How it was run: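 HEL cells were infected with adenovirus 2 for 2 h. Residual virus was then removed and the cells were incubated with medium containing graded compound concentrations for 3 days at 37°C. Virus-induced cytopathogenicity was scored microscopically.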

CCOC(=O)C1(Cc2ccccc2)CN(c2ccccc2)Cc2nnn(Cc3cc(OC)c(OC)c(OC)c3)c21 (stereo unspecified)
EC50 (Human alphaherpesvirus 1 [1]): > 100 µM | selectivity ratio [2]: > 8 | selectivity ratio [3]: > 8 | EC50 (Vaccinia virus): > 100 µM | EC50 (Human alphaherpesvirus 2): > 100 µM | EC50 (Human alphaherpesvirus 1 [4]): > 100 µM | selectivity ratio [5]: > 8 | EC50 (Human coronavirus 229E): > 100 µM | selectivity ratio [6]: > 8 | MCC at 72 h [7]: ≥ 100 µM | selectivity ratio [8]: > 8 | selectivity ratio [9]: > 8 | EC50 (Human adenovirus 2): > 100 µM

Fc1ccc(Cn2nnc3c2CCN(c2ccc(C(F)(F)F)cc2)C3)cc1
EC50 (Human alphaherpesvirus 1 [1]): > 100 µM | selectivity ratio [2]: > 8 | selectivity ratio [3]: > 8 | EC50 (Vaccinia virus): > 100 µM | EC50 (Human alphaherpesvirus 2): > 100 µM | EC50 (Human alphaherpesvirus 1 [4]): > 100 µM | selectivity ratio [5]: > 8 | EC50 (Human coronavirus 229E): > 100 µM | selectivity ratio [6]: > 8 | MCC at 72 h [7]: 100 µM | selectivity ratio [8]: > 8 | selectivity ratio [9]: > 8 | EC50 (Human adenovirus 2): > 100 µM

CCOC(=O)C1(Cc2ccccc2)CN(c2ccccc2)Cc2nnn(Cc3ccco3)c21 (stereo unspecified)
EC50 (Human alphaherpesvirus 1 [1]): > 100 µM | selectivity ratio [2]: > 8 | selectivity ratio [3]: > 8 | EC50 (Vaccinia virus): > 100 µM | EC50 (Human alphaherpesvirus 2): > 100 µM | EC50 (Human alphaherpesvirus 1 [4]): > 100 µM | selectivity ratio [5]: > 8 | EC50 (Human coronavirus 229E): > 100 µM | selectivity ratio [6]: > 8 | MCC at 72 h [7]: 100 µM | selectivity ratio [8]: > 8 | selectivity ratio [9]: > 8 | EC50 (Human adenovirus 2): > 100 µM

CCCCCCCCn1nnc2c1C(Cc1ccccc1)(C(=O)OCC)CN(c1ccccc1)C2 (stereo unspecified)
EC50 (Human alphaherpesvirus 1 [1]): > 100 µM | selectivity ratio [2]: > 8 | selectivity ratio [3]: > 8 | EC50 (Vaccinia virus): > 100 µM | EC50 (Human alphaherpesvirus 2): > 100 µM | EC50 (Human alphaherpesvirus 1 [4]): > 100 µM | selectivity ratio [5]: > 8 | EC50 (Human coronavirus 229E): > 100 µM | selectivity ratio [6]: > 8 | MCC at 72 h [7]: ≥ 20 µM | selectivity ratio [8]: > 8 | selectivity ratio [9]: > 8 | EC50 (Human adenovirus 2): > 100 µM

CCOC(=O)C1(Cc2ccccc2)CN(c2ccccc2)Cc2nnn(Cc3ccc(Cl)cc3)c21 (stereo unspecified)
EC50 (Human alphaherpesvirus 1 [1]): > 100 µM | selectivity ratio [2]: > 8 | selectivity ratio [3]: > 8 | EC50 (Vaccinia virus): > 100 µM | EC50 (Human alphaherpesvirus 2): > 100 µM | EC50 (Human alphaherpesvirus 1 [4]): > 100 µM | selectivity ratio [5]: > 8 | EC50 (Human coronavirus 229E): > 100 µM | selectivity ratio [6]: > 8 | MCC at 72 h [7]: > 100 µM | selectivity ratio [8]: > 8 | selectivity ratio [9]: > 8 | EC50 (Human adenovirus 2): > 100 µM

CCCCCCn1nnc2c1CCN(c1ccc(C(F)(F)F)cc1)C2
EC50 (Human alphaherpesvirus 1 [1]): > 100 µM | selectivity ratio [2]: > 8 | selectivity ratio [3]: > 8 | EC50 (Vaccinia virus): > 100 µM | EC50 (Human alphaherpesvirus 2): > 100 µM | EC50 (Human alphaherpesvirus 1 [4]): > 100 µM | selectivity ratio [5]: > 8 | EC50 (Human coronavirus 229E): > 100 µM | selectivity ratio [6]: > 8 | MCC at 72 h [7]: > 100 µM | selectivity ratio [8]: > 8 | selectivity ratio [9]: > 8 | EC50 (Human adenovirus 2): > 100 µM

CCOC(=O)C1(Cc2ccccc2)CN(c2ccccc2)Cc2nnn(Cc3cccc(Cl)c3)c21 (stereo unspecified)
EC50 (Human alphaherpesvirus 1 [1]): > 100 µM | selectivity ratio [2]: > 8 | selectivity ratio [3]: > 8 | EC50 (Vaccinia virus): > 100 µM | EC50 (Human alphaherpesvirus 2): > 100 µM | EC50 (Human alphaherpesvirus 1 [4]): > 100 µM | selectivity ratio [5]: > 8 | EC50 (Human coronavirus 229E): > 100 µM | selectivity ratio [6]: > 8 | MCC at 72 h [7]: > 100 µM | selectivity ratio [8]: > 8 | selectivity ratio [9]: > 8 | EC50 (Human adenovirus 2): > 100 µM

CCOC(=O)C1(Cc2ccccc2)CN(c2ccccc2)Cc2nnn(Cc3ccc(F)cc3)c21 (stereo unspecified)
EC50 (Human alphaherpesvirus 1 [1]): > 100 µM | selectivity ratio [2]: > 8 | selectivity ratio [3]: > 8 | EC50 (Vaccinia virus): > 100 µM | EC50 (Human alphaherpesvirus 2): > 100 µM | EC50 (Human alphaherpesvirus 1 [4]): > 100 µM | selectivity ratio [5]: > 8 | EC50 (Human coronavirus 229E): 8.95 µM | selectivity ratio [6]: > 8 | MCC at 72 h [7]: ≥ 100 µM | selectivity ratio [8]: > 8 | selectivity ratio [9]: > 8 | EC50 (Human adenovirus 2): > 100 µM

CCCCCCn1nnc2c1CCN(c1ccc(F)cc1)C2
EC50 (Human alphaherpesvirus 1 [1]): > 100 µM | selectivity ratio [2]: > 8 | selectivity ratio [3]: > 8 | EC50 (Vaccinia virus): > 100 µM | EC50 (Human alphaherpesvirus 2): > 100 µM | EC50 (Human alphaherpesvirus 1 [4]): > 100 µM | selectivity ratio [5]: > 8 | EC50 (Human coronavirus 229E): > 100 µM | selectivity ratio [6]: > 8 | MCC at 72 h [7]: > 100 µM | selectivity ratio [8]: > 8 | selectivity ratio [9]: > 8 | EC50 (Human adenovirus 2): > 100 µM

c1ccc(N2CCc3c(nnn3CC3CC3)C2)cc1
EC50 (Human alphaherpesvirus 1 [1]): > 100 µM | selectivity ratio [2]: > 8 | selectivity ratio [3]: > 8 | EC50 (Vaccinia virus): > 100 µM | EC50 (Human alphaherpesvirus 2): > 100 µM | EC50 (Human alphaherpesvirus 1 [4]): > 100 µM | selectivity ratio [5]: > 8 | EC50 (Human coronavirus 229E): > 100 µM | selectivity ratio [6]: > 8 | MCC at 72 h [7]: > 100 µM | selectivity ratio [8]: > 8 | selectivity ratio [9]: > 8 | EC50 (Human adenovirus 2): > 100 µM

CCOC(=O)C1(Cc2ccccc2)CN(c2ccccc2)Cc2nnn(CCc3cc4ccccc4[nH]3)c21 (stereo unspecified)
EC50 (Human alphaherpesvirus 1 [1]): > 100 µM | selectivity ratio [2]: > 8 | selectivity ratio [3]: > 8 | EC50 (Vaccinia virus): > 100 µM | EC50 (Human alphaherpesvirus 2): > 100 µM | EC50 (Human alphaherpesvirus 1 [4]): > 100 µM | selectivity ratio [5]: > 8 | EC50 (Human coronavirus 229E): 9.45 µM | selectivity ratio [6]: > 8 | MCC at 72 h [7]: > 100 µM | selectivity ratio [8]: > 8 | selectivity ratio [9]: > 8 | EC50 (Human adenovirus 2): > 100 µM

CCOC(=O)C1(Cc2ccc(F)cc2)CN(c2ccccc2)Cc2nnn(Cc3ccc(Cl)c(Cl)c3)c21 (stereo unspecified)
EC50 (Human alphaherpesvirus 1 [1]): > 100 µM | selectivity ratio [2]: > 8 | selectivity ratio [3]: > 8 | EC50 (Vaccinia virus): > 100 µM | EC50 (Human alphaherpesvirus 2): > 100 µM | EC50 (Human alphaherpesvirus 1 [4]): > 100 µM | selectivity ratio [5]: > 8 | EC50 (Human coronavirus 229E): 9.45 µM | selectivity ratio [6]: > 8 | MCC at 72 h [7]: > 100 µM | selectivity ratio [8]: > 8 | selectivity ratio [9]: > 8 | EC50 (Human adenovirus 2): > 100 µM

— ChEMBL document CHEMBL4265975, “Synthesis, biological evaluation and molecular modeling of a novel series of fused 1,2,3-triazoles as potential anti-coronavirus agents” (Bioorg Med Chem Lett, 2018)
